Assay [1] addresses Coagulation factor VII/tissue factor (Homo sapiens) (UniProt P08709+P13726). The experiment in a line: Selectivity for F7a/TF over trypsin. The class given is protein-complex assay. A digest of the protocol: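 Trypsin (10 nM) was tested without CaCl2, using Tosyl-Gly-Pro-Lys-pNA at Km. Readout was kinetic A405, and Ki was fitted with the Morrison tight-binding equation.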
In assay [2] the target is Coagulation factor VII and X (Homo sapiens) (UniProt P00742+P08709). In words: Selectivity for F7a/TF over F10a. The class given is protein assay. The procedure, abridged: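 Reactions were started with pNA substrate at Km and read as A405 over time. Ki was fitted with the Morrison tight-binding equation.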
The next assay has as its target T1, Coagulation factor VII (Homo sapiens, UniProt P08709).
T1 sequence (P08709 whole entry): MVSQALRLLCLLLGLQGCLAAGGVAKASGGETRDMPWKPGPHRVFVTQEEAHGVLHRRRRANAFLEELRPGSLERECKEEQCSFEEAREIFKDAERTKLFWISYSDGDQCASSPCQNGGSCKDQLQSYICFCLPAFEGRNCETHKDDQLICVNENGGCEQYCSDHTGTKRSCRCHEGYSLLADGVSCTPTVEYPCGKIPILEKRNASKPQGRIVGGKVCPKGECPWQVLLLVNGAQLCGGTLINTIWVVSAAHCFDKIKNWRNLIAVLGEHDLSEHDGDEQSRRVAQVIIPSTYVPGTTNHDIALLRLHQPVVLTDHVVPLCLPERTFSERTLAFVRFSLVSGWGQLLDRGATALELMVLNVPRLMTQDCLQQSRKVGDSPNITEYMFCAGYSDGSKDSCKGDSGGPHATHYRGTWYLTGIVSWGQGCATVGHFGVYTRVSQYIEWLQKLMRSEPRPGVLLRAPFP
The experiment in a line: Binding affinity to F7a/TF complex. The class given is protein-complex assay.

The target in assay [3] is Thrombin and coagulation factor VII (Homo sapiens) (UniProt P00734+P08709). In words: Selectivity for F7a/TF over F2a. The class given is protein assay. The procedure, abridged: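 FVIIa (7 nM) with soluble tissue factor (11 nM) was run in 1.5 mM EDTA. Thrombin (12.7 nM) was run in 1 mM EDTA with Tosyl-Gly-Pro-Lys-pNA at Km. Hydrolysis was followed at 405 nm, and apparent Ki came from a Morrison equation fit.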

In another assay the target is Coagulation factor X (Homo sapiens, UniProt P00742). In words: Binding affinity to F10a.
Coagulation factor X, sequence (P00742 41-179 limits assumed): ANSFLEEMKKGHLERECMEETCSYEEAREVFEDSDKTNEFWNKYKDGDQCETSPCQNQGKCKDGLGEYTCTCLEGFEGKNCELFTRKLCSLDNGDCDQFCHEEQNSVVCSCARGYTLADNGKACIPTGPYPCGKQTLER
Coagulation factor X, sequence (P00742 235-488 limits assumed): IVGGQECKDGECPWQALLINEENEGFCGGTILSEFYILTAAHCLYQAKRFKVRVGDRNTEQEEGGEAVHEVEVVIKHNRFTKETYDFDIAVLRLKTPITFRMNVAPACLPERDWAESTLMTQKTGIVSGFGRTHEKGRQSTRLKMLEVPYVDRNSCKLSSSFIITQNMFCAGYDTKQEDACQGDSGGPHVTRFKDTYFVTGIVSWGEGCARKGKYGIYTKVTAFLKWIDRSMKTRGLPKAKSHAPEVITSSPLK
Assay [4] can be described thus: Binding affinity to trypsin. Further details: species or system Homo sapiens.
The next assay deals with Prothrombin (Homo sapiens, UniProt P00734). In words: Binding affinity to F2a.

SMILES strings stand for the structures.

Usually Ki stands for the dissociation constant of the complex between target and ligand, obtained from inhibition or displacement. A lower Ki goes with higher affinity. For `O=C(NCc1cccc(-c2cccc(-c3cc4c[nH]ccc-4n3)c2O)c1)Nc1ccccc1F`, the values for the Ratio Ki in assay [1], in assay [2] and in assay [3] were 2630, 1930 and 2460, respectively. At Coagulation factor VII, this compound showed a Ki of 57 nM.

As for `O=C(NCc1cccc(-c2cccc(-c3cc4c[nH]ccc-4n3)c2O)c1)Nc1ccccc1`, the Ratio Ki in assay [1] was found to be 2030; in assay [2] it was 1010; in assay [3], 2110. This compound showed a Ki on Coagulation factor VII of 61.5 nM.

For the compound `O=C(NCc1cccc(-c2cccc(-c3cc4c[nH]ccc-4n3)c2O)c1)N(O)Cc1ccccc1`, the Ratio Ki in assay [1] is 375; in assay [2], 653; in assay [3] it was 750. On Coagulation factor VII, this compound yielded a Ki of 72 nM.

Consider `NC(=O)NCc1cccc(-c2cccc(-c3cc4c[nH]ccc-4n3)c2O)c1`, for which the Ki at Coagulation factor X was 125 µM; in assay [4], 46.5 µM; on Prothrombin, 71.5 µM.

`O=C(NCc1cccc(-c2cccc(-c3cc4c[nH]ccc-4n3)c2O)c1)Nc1cc(F)cc(F)c1`: the Ratio Ki in assay [1], in assay [2] and in assay [3] was 181 in each case. At Coagulation factor VII, this compound returned a Ki of 830 nM.

As to `O=C(NCc1cccc(-c2cccc(-c3cc4c[nH]ccc-4n3)c2O)c1)Nc1ccc(F)c(F)c1`, the Ratio Ki in assay [1], in assay [2] and in assay [3] was 455 in each case. This compound also gave a Ki at Coagulation factor VII of 330 nM.

Regarding `O=C(NCc1cccc(-c2cccc(-c3cc4c[nH]ccc-4n3)c2O)c1)Nc1ccccc1Cl`, the Ratio Ki in assay [1], in assay [2] and in assay [3] was 2630 each time.

Turning to `O=C(NCc1cccc(-c2cccc(-c3cc4c[nH]ccc-4n3)c2O)c1)Nc1ccsc1`, the Ratio Ki in assay [1] came out at 1150; in assay [2] it was 623; in assay [3], 769.

Turning to `O=C(NCc1cccc(-c2cccc(-c3cc4c[nH]ccc-4n3)c2O)c1)Nc1ccccn1`, the results for the Ratio Ki in assay [1], in assay [2] and in assay [3] were 56, 67 and 56, respectively. On Coagulation factor VII, this compound showed a Ki of 2700 nM.

Turning to `O=C(NCc1cccc(-c2cccc(-c3cc4c[nH]ccc-4n3)c2O)c1)C(CO)c1cccnc1` (configuration not stated), the Ratio Ki in assay [1] stood at 34; in assay [2] it was 149; in assay [3], 107. Further, the Ki at Coagulation factor VII stood at 610 nM.

As to `COc1ccccc1NC(=O)NCc1cccc(-c2cccc(-c3cc4c[nH]ccc-4n3)c2O)c1`, the values for the Ratio Ki in assay [1], in assay [2] and in assay [3] were 3190, 1720 and 3190, respectively. On Coagulation factor VII, this compound had a Ki of 47 nM.

As to `CC(=O)c1cccc(NC(=O)NCc2cccc(-c3cccc(-c4cc5c[nH]ccc-5n4)c3O)c2)c1`, the values for the Ratio Ki in assay [1], in assay [2] and in assay [3] were 2170, 2170 and 2000, respectively. For the same compound, on Coagulation factor VII, the Ki was determined as 60 nM.

For `O=C(NCCc1cccs1)NCc1cccc(-c2cccc(-c3cc4c[nH]ccc-4n3)c2O)c1`, the Ratio Ki came out at 120 in assay [1], 429 in assay [2] and 169 in assay [3].

In assay [4], `N=C(N)c1ccc2[nH]c(-c3cccc(-c4cc(CNC(N)=O)ccc4O)c3O)nc2c1` had a Ki of 3.6 µM.

On to `O=C(NCc1cccc(-c2cccc(-c3cc4c[nH]ccc-4n3)c2O)c1)Nc1ccc(F)cc1F`, for which the Ratio Ki in assay [1] stood at 1500; in assay [2], 1700; in assay [3] it was 1200. At Coagulation factor VII, this compound showed a Ki of 100 nM.

Take `O=C(Cc1c(F)cccc1F)NCc1cccc(-c2cccc(-c3cc4c[nH]ccc-4n3)c2O)c1`: the Ratio Ki in assay [1] was 16; in assay [2], 10; in assay [3], 16. Moreover, the Ki on Coagulation factor VII turned out to be 9500 nM.

In the case of `O=C(NCc1cccc(-c2cccc(-c3cc4c[nH]ccc-4n3)c2O)c1)C(CO)c1ccccc1` (configuration not stated), the values for the Ratio Ki in assay [1], in assay [2] and in assay [3] were 57, 136 and 470, respectively. In addition, the Ki at Coagulation factor VII was 220 nM.

Take `COc1ccc(NC(=O)NCc2cccc(-c3cccc(-c4cc5c[nH]ccc-5n4)c3O)c2)cc1`: the Ratio Ki in assay [1] was determined as 1590; in assay [2], 705; in assay [3], 1020. The affinity at Coagulation factor VII corresponds to a Ki of 88 nM.

Take `CC(=O)c1ccc(NC(=O)NCc2cccc(-c3cccc(-c4cc5c[nH]ccc-5n4)c3O)c2)cc1`: the values for the Ratio Ki in assay [1], in assay [2] and in assay [3] were 495, 789 and 305, respectively.

For the compound `O=C(NCc1cccc(-c2cccc(-c3cc4c[nH]ccc-4n3)c2O)c1)Nc1cccc(F)c1`, the Ratio Ki in assay [1] turned out to be 1150; in assay [2] it was 923; in assay [3] it was 1150. Moreover, the Ki on Coagulation factor VII was determined as 130 nM.

Take `O=C(Cc1ccccc1)NCc1cccc(-c2cccc(-c3cc4c[nH]ccc-4n3)c2O)c1`: the Ratio Ki stood at 26 in assay [1], 46 in assay [2] and 24 in assay [3].

On to `O=C(NCc1cccc(-c2cccc(-c3cc4c[nH]ccc-4n3)c2O)c1)C(O)c1ccccc1` (configuration not stated), for which the Ratio Ki stood at 57 in assay [1], 80 in assay [2] and 68 in assay [3]. Moreover, affinity on Coagulation factor VII was put at a Ki of 850 nM.

As to `O=C(NCc1cccc(-c2cccc(-c3cc4c[nH]ccc-4n3)c2O)c1)Nc1c(F)cccc1F`, the values for the Ratio Ki in assay [1], in assay [2] and in assay [3] were 2180, 2700 and 3940, respectively. The compound further gave a Ki on Coagulation factor VII of 33 nM.

On to `O=C(NCc1cccc(-c2cccc(-c3cc4c[nH]ccc-4n3)c2O)c1)N1CCCC1`, for which the Ratio Ki in assay [1] came out at 9; in assay [2] it was 3; in assay [3], 5. At Coagulation factor VII, this compound came in with a Ki of 17000 nM.

With `O=C(NCc1cccc(-c2cccc(-c3cc4c[nH]ccc-4n3)c2O)c1)Nc1ccc(F)cc1`, the Ratio Ki is 1360 in assay [1], 382 in assay [2] and 1360 in assay [3]. The compound further showed a Ki at Coagulation factor VII of 110 nM.

On to `O=C(NCc1cccc(-c2cccc(-c3cc4c[nH]ccc-4n3)c2O)c1)Nc1cccs1`, for which the Ratio Ki in assay [1] is 538; in assay [2], 600; in assay [3], 938.

With `CCCCCNC(=O)NCc1cccc(-c2cccc(-c3cc4c[nH]ccc-4n3)c2O)c1`, the Ratio Ki in assay [1] amounted to 181; in assay [2], 388; in assay [3] it was 343. The compound also registered a Ki at Coagulation factor VII of 335 nM.

In the case of `COc1cccc(NC(=O)NCc2cccc(-c3cccc(-c4cc5c[nH]ccc-5n4)c3O)c2)c1`, the Ratio Ki in assay [1] was 1500; in assay [2], 1600; in assay [3] it was 1500. At Coagulation factor VII, this compound showed a Ki of 100 nM.

Turning to `O=C(NCc1cccc(-c2cccc(-c3cc4c[nH]ccc-4n3)c2O)c1)Nc1ccc(C(=O)O)cc1`, the Ratio Ki in assay [1] was determined as 1100; in assay [2], 966; in assay [3], 2240. The compound further had a Ki on Coagulation factor VII of 58 nM.

With `CN1CCN(C(=O)NCc2cccc(-c3cccc(-c4cc5c[nH]ccc-5n4)c3O)c2)CC1`, the Ratio Ki in assay [1], in assay [2] and in assay [3] was 1 each time. At Coagulation factor VII, this compound gave a Ki of 130000 nM.

As for `O=C(NCCc1ccccc1)NCc1cccc(-c2cccc(-c3cc4c[nH]ccc-4n3)c2O)c1`, the results for the Ratio Ki in assay [1], in assay [2] and in assay [3] were 96, 417 and 174, respectively. Besides, on Coagulation factor VII, affinity was put at a Ki of 270 nM.

With `O=C(NCc1cccc(-c2cccc(-c3cc4c[nH]ccc-4n3)c2O)c1)Nc1cccnc1`, the figures for the Ratio Ki in assay [1], in assay [2] and in assay [3] were 935, 635 and 968, respectively. Also, the Ki on Coagulation factor VII was found to be 155 nM.

Turning to `COc1ccc(NC(=O)NCc2cccc(-c3cccc(-c4cc5c[nH]ccc-5n4)c3O)c2)c(OC)c1`, the Ratio Ki in assay [1] came to 5000; in assay [2], 2640; in assay [3] it was 3180. The same compound yielded a Ki at Coagulation factor VII of 28 nM.

(Values after ChEMBL document CHEMBL1148511, “Novel 5-azaindole factor VIIa inhibitors” (Bioorg Med Chem Lett, 2006).)
